{
  "source": "ChEMBL document CHEMBL4177706",
  "about": "“Exploiting a water network to achieve enthalpy-driven, bromodomain-selective BET inhibitors” (Bioorg Med Chem, 2018)",
  "key": {"[1]": {"species": "Homo sapiens", "assay": "Selectivity index, ratio of Kd for His-tagged BRD2 bromodomain 1 (unknown origin) to Kd for His-tagged BRD2 bromodomain 2 (unknown origin)", "how_it_was_run": "(§1)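 SPR at 15 °C: poly-His BRD2 bromodomain constructs capture-coupled (Ni2+/NTA plus EDC/NHS amine coupling) to ~450–530 RU, with a reference channel. Compounds run as 3-fold series from 2 μM, in duplicate, at 150 μL/min.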"}, "[2]": {"molecular_target": "T1, Bromodomain-containing protein 2 (Homo sapiens, UniProt P25440)", "assay": "Inhibition of recombinant human BRD2 bromodomain 1 (49 to 170 residues) using biotin labeled peptide substrate preincubated for 15 mins followed by substrate addition measured after 1 hr by TR-FRET assay", "format": "single protein"}, "[3]": {"species": "Homo sapiens", "assay": "Selectivity index, ratio of Kd for BRD2 bromodomain 1 (74 to 194 residues) (unknown origin to Kd for BRD2 bromodomain 2 (348 to 455 residues) (unknown origin)"}, "[4]": {"molecular_target": "T1, Bromodomain-containing protein 2", "assay": "Binding affinity to His-tagged BRD2 bromodomain 2 (unknown origin) by SPR assay", "how_it_was_run": "as §1"}, "[5]": {"molecular_target": "T1, Bromodomain-containing protein 2", "assay": "Binding affinity to His-tagged BRD2 bromodomain 1 (unknown origin) by SPR assay", "format": "single protein", "how_it_was_run": "as §1"}, "[6]": {"molecular_target": "T1, Bromodomain-containing protein 2"}, "[7]": {"system": "BJ", "assay": "Cytotoxicity against human BJ cells assessed as reduction in cell viability after 3 days by CellTiter-Glo assay", "format": "cell-based"}, "[8]": {"system": "HEK293", "assay": "Cytotoxicity against HEK293 cells assessed as reduction in cell viability after 3 days by CellTiter-Glo assay", "format": "cell-based, Homo sapiens"}, "[9]": {"system": "HepG2", "assay": "Cytotoxicity against human HepG2 cells assessed as reduction in cell viability after 3 days by CellTiter-Glo assay", "format": "cell-based"}, "[10]": {"molecular_target": "T1, Bromodomain-containing protein 2", "assay": "Binding affinity to BRD2 bromodomain 1 (74 to 194 residues) (unknown origin) by ITC"}, "[11]": {"molecular_target": "T1, Bromodomain-containing protein 2", "assay": "Inhibition of BRD2 in human HD-MB03 cells assessed as reduction in c-Myc protein expression after 72 hrs by Hoechst 33342 staining based immunofluorescence assay", "format": "cell-based", "how_it_was_run": "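HD-MB03 cells (3000/well, supplemented neurobasal medium) treated 24 h after plating with compound at 2 nM–40 μM final for 72 h. Imaged at 10x; nuclear masks from Hoechst used to quantify MYC per nucleus.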"}, "[12]": {"system": "LOUCY", "assay": "Cytotoxicity against human Loucy cells assessed as reduction in cell viability after 5 days by CellTiter-Glo assay", "settings": "120 h"}, "[13]": {"assay": "Cytotoxicity against human NALM16 cells assessed as reduction in cell viability after 5 days by CellTiter-Glo assay", "settings": "NALM16, 120 h"}, "[14]": {"assay": "Cytotoxicity against human HD-MB03 cells assessed as reduction in cell viability after 5 days by CellTiter-Glo assay", "settings": "HD-MB03, 120 h"}},
  "data": [
    {"smiles": "CC(=O)N1c2ccc(-c3ccoc3)cc2[C@H](NC(=O)OC(C)C)C[C@@H]1C", "values": [
      {"measurement": "Selectivity Index", "setting": "[1]", "value": 1.7},
      {"measurement": "IC50", "setting": "[2]", "value": 5800, "unit": "nM"},
      {"measurement": "Selectivity Index", "setting": "[3]", "value": 0.5},
      {"measurement": "Kd", "setting": "[4]", "value": 148, "unit": "nM"},
      {"measurement": "Kd", "setting": "[5]", "value": 245, "unit": "nM"},
      {"measurement": "IC50", "setting": "[6]", "value": 1910, "unit": "nM"}
    ]},
    {"smiles": "CCNC(=O)C[C@@H]1N=C(c2ccc(Cl)cc2)c2cc(OC)ccc2-n2c(C)nnc21", "note": "[MOLIBRESIB]", "values": [
      {"measurement": "EC50", "setting": "[7]", "value": "Non-Toxic"},
      {"measurement": "EC50", "setting": "[8]", "value": "Non-Toxic"},
      {"measurement": "EC50", "setting": "[9]", "value": "Non-Toxic"}
    ]},
    {"smiles": "CC(=O)N1c2ccc(-c3cc[nH]c3)cc2[C@H](NC(=O)OC(C)C)C[C@@H]1C", "values": [
      {"measurement": "Selectivity Index", "setting": "[1]", "value": 1.4},
      {"measurement": "IC50", "setting": "[2]", "value": 2480, "unit": "nM"},
      {"measurement": "Selectivity Index", "setting": "[3]", "value": 4.6},
      {"measurement": "Kd", "setting": "[4]", "value": 77, "unit": "nM"},
      {"measurement": "Kd", "setting": "[5]", "value": 104, "unit": "nM"},
      {"measurement": "IC50", "setting": "[6]", "value": 410, "unit": "nM"}
    ]},
    {"smiles": "CC(=O)N1c2ccc(-c3ccsc3)cc2[C@H](NC(=O)OC(C)C)C[C@@H]1C", "values": [
      {"measurement": "Selectivity Index", "setting": "[1]", "value": 1.5},
      {"measurement": "IC50", "setting": "[2]", "value": 5210, "unit": "nM"},
      {"measurement": "Selectivity Index", "setting": "[3]", "value": 4.2},
      {"measurement": "Kd", "setting": "[5]", "value": 105, "unit": "nM"},
      {"measurement": "Kd", "setting": "[10]", "value": 71.7, "unit": "nM"},
      {"measurement": "IC50", "setting": "[6]", "value": 1080, "unit": "nM"}
    ]},
    {"smiles": "CC(=O)N1c2ccc(-c3cccs3)cc2[C@H](NC(=O)OC(C)C)C[C@@H]1C", "values": [
      {"measurement": "Selectivity Index", "setting": "[1]", "value": 1.1},
      {"measurement": "IC50", "setting": "[2]", "value": 1770, "unit": "nM"},
      {"measurement": "Selectivity Index", "setting": "[3]", "value": 2.9},
      {"measurement": "Kd", "setting": "[5]", "value": 66, "unit": "nM"},
      {"measurement": "Kd", "setting": "[10]", "value": 61.3, "unit": "nM"},
      {"measurement": "IC50", "setting": "[6]", "value": 830, "unit": "nM"}
    ]},
    {"smiles": "CC(=O)N1c2ccc(-c3ccco3)cc2[C@H](NC(=O)OC(C)C)C[C@@H]1C", "values": [
      {"measurement": "inhibition", "setting": "[11]", "value": "Dose-dependent effect"},
      {"measurement": "EC50", "setting": "[7]", "value": "Non-Toxic"},
      {"measurement": "EC50", "setting": "[8]", "value": "Non-Toxic"},
      {"measurement": "EC50", "setting": "[9]", "value": "Non-Toxic"}
    ]},
    {"smiles": "CC(=O)N1c2ccc(-c3ccc[nH]3)cc2[C@H](NC(=O)OC(C)C)C[C@@H]1C", "values": [
      {"measurement": "Selectivity Index", "setting": "[1]", "value": 1.3},
      {"measurement": "IC50", "setting": "[2]", "value": 1400, "unit": "nM"},
      {"measurement": "Selectivity Index", "setting": "[3]", "value": 3.7},
      {"measurement": "Kd", "setting": "[4]", "value": 74, "unit": "nM"},
      {"measurement": "Kd", "setting": "[5]", "value": 99, "unit": "nM"},
      {"measurement": "IC50", "setting": "[6]", "value": 1400, "unit": "nM"}
    ]},
    {"smiles": "COc1cc(OC)c2c(=O)[nH]c(-c3cc(C)c(OCCO)c(C)c3)nc2c1", "note": "[APABETALONE]", "values": [
      {"measurement": "EC50", "setting": "[7]", "value": "Non-Toxic"},
      {"measurement": "EC50", "setting": "[8]", "value": "Non-Toxic"},
      {"measurement": "EC50", "setting": "[9]", "value": "Non-Toxic"}
    ]},
    {"smiles": "Cc1sc2c(c1C)C(c1ccc(Cl)cc1)=N[C@@H](CC(=O)OC(C)(C)C)c1nnc(C)n1-2", "values": [
      {"measurement": "EC50", "setting": "[7]", "value": "Non-Toxic"},
      {"measurement": "EC50", "setting": "[8]", "value": "Non-Toxic"},
      {"measurement": "EC50", "setting": "[9]", "value": "Non-Toxic"}
    ]},
    {"smiles": "CC(=O)N1c2ccc(-c3ccc(C(=O)O)cc3)cc2[C@H](Nc2ccc(Cl)cc2)C[C@@H]1C", "values": [
      {"measurement": "IC50", "setting": "[2]", "value": 720, "unit": "nM"},
      {"measurement": "EC50", "setting": "[12]", "value": 700, "unit": "nM"},
      {"measurement": "EC50", "setting": "[7]", "value": "Non-Toxic"},
      {"measurement": "EC50", "setting": "[13]", "value": 310, "unit": "nM"},
      {"measurement": "EC50", "setting": "[9]", "value": "Non-Toxic"},
      {"measurement": "EC50", "setting": "[14]", "value": 200, "unit": "nM"},
      {"measurement": "IC50", "setting": "[6]", "value": 30, "unit": "nM"}
    ]}
  ]
}
